Consider 16 molecules from PubChem BioAssay.

Test [1] can be described thus: reducers of endogenous Her2 protein level, primary screen, SKBR3 breast tumor cells, AlphaScreen, ATP viability (AID 461).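 For Her2 level: lower value means less Her2 protein in the cells.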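 For viability: percent of carrier control wells set as 100% viability.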 The settings on record: 18-24 h, measured here: SKBR3 viability, ATP luminescence, at 10 µM. Background: Bead proximity is the source of the signal in Alpha formats.
Test [2] addresses Receptor tyrosine-protein kinase erbB-2 (Homo sapiens) (UniProt P04626). The description is as above. The settings on record: 18-24 h, at 10 µM, stronger effect = lower value.
Test [3] can be described thus: SK-BR-3 cell growth inhibitors, pilot screen, 24 h, human (AID 572;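 active = viability at or below 10% of carrier control in both of two separate runs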;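 note: compound exposure lasted between 18 and 24 h rather than exactly 24 h; 100% = carrier-treated control wells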). The note with it: SK-BR-3 viability, CellTiter-Glo luminescence, at 10 µM, stronger effect = lower value.
Test [4] is described as follows: HUVEC growth inhibition – cell-based, human, primary screen (AID 575;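 active = viability at or below 30% in both replicate assays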;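 note: 100% = median of untreated cell wells with 0.1% DMSO on each plate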). The settings on record: HUVEC proliferation, CellTiter-Glo luminescence, 72 h; at 10 µM; stronger effect = lower value. In a few lines: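 System – primary HUVEC, no more than 12 passages · Medium – Low-serum (2% FBS) EBM, supplemented · Times – 72 h exposure, 37 °C, 5% CO2, 30 min RT equilibration · Measured by – luminescent ATP assay · Read-out – % viability relative to median vehicle-well signal on each plate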
(In general: ATP-based viability assays read luminescence as a measure of living cells.)

The nature of test [5]: growth inhibitors of H69AR lung tumor, primary screen, human, duplicate replicates (AID 580;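 active = viability at or under a set limit in both replicates, limit being median viability minus 3 SD, cut at about 48% in these data, passing the limit was not always enough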;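 note: 100% = mean luminescence of untreated wells and 0% = no signal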). The settings on record: H69AR lung tumor cells viability, ATP luminescence, 72 h; at 10 µM; stronger effect = lower value.
Test [6] can be described thus: reversal of MRP1-mediated doxorubicin resistance, pilot screen, H69AR cells, doxorubicin co-treatment (AID 601;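 active = viability loss from added drug above about 55%, and viability with drug at most 40%, in both replicates, limit read from the data, passing the limit was not always enough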). The settings on record: CellTiter-Glo, 72 h, at 10 µM; for differential viability (reversal): stronger effect = higher value.
The nature of test [7]: 384-well plate pilot, post-Golgi transport modulator project, inhibition of yeast transport mutant growth (AID 636; in the data active = inhibition above about 31%). The note with it: absorbance 615 nm, about 18 h, stronger effect = higher value.
Test [8] can be described thus: growth suppression of yeast trafficking mutant, preliminary HTS, modulators of trafficking downstream of Golgi apparatus project, 1536-format plate, OD 615 nm (AID 637; in the data active = inhibition above about 30%). The note with it: yeast transport mutant growth, absorbance 615 nm, 18 h; stronger effect = higher value.
[9] abbreviates: H69AR cells + 2 uM doxorubicin, measured here: viability with 2 uM doxorubicin, stronger effect = lower value.
[10] abbreviates: H69AR cells, compound alone cytotoxicity.

Active and inactive are the calls of the source.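 Rule for the calls, unless noted: active = Her2 level under about 52% in both replicate screens, with viability over 70% of control (limit read from the data); inconclusive = Her2 under the limit in one screen only, or viability under 70%; inactive = Her2 level above the set limit.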

Chain of Receptor tyrosine-protein kinase erbB-2 (Homo sapiens) (P04626 whole entry, looked up): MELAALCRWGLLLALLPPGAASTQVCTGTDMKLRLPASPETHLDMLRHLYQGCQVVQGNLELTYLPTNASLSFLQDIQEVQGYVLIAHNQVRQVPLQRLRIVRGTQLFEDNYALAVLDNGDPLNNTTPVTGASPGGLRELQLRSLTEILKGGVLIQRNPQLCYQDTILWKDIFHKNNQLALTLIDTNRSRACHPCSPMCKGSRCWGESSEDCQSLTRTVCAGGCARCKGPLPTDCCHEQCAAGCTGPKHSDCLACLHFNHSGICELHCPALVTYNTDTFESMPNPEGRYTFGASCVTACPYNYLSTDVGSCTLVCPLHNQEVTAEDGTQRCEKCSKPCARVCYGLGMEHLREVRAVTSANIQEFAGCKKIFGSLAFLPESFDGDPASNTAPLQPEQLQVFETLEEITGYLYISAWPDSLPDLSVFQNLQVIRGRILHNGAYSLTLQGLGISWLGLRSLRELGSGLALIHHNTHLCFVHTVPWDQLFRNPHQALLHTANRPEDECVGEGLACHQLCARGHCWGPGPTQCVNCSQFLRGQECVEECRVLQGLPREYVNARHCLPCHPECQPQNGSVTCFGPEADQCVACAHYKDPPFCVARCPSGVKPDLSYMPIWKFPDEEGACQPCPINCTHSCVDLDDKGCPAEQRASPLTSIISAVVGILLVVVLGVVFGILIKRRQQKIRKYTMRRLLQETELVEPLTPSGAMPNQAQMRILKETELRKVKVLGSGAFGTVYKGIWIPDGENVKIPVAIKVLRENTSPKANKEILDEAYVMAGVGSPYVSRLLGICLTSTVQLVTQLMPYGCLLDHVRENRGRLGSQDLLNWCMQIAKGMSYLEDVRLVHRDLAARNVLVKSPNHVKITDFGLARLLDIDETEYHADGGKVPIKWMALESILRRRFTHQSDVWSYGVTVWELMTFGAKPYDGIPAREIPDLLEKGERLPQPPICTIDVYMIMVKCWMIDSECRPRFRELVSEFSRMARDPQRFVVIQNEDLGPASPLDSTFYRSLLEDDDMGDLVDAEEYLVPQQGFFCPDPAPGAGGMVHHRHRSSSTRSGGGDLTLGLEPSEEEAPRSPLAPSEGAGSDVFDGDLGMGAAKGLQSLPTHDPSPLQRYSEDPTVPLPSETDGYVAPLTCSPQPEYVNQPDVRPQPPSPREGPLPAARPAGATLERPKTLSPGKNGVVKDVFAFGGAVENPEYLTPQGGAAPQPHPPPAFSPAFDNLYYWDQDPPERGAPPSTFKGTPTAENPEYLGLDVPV

Usually viability stands for a read-out of living cells in per cent, often relative to untreated cells. As a reminder, the inhibition is the drop in the measured response relative to a control, in per cent. For the molecule `CC(=O)NC(Cc1c[nH]c2ccccc12)C(=O)OCC(=O)Nc1cc(C)on1` (stereo not given), the viability was 91.5% in test [1]; 91.5% (inactive) in test [3]; 101% (inactive) in test [4]; 97% (inactive) in test [5]; 86% in test [6] (setting [9]); 97% in test [6] (setting [10]). Also, the Her2 level in test [2] is 117% (inactive). Moreover, the differential viability (reversal) in test [6] (H69AR cells + 2 uM doxorubicin) was 11% (inactive). In addition, the inhibition was 3.46% (inactive) in test [7] and -7.83% (inactive) in test [8].

Consider `O=C1OCCC1Sc1ncnc2sc3c(c12)CCC3` (stereo not given), for which the viability in test [1] was 95.5%; in test [3] it was 95.5% (inactive); in test [4] it was 97.6% (inactive); in test [5] it was 104% (inactive); in test [6] (setting [9]), 91.9%; in test [6] (setting [10]) it was 104%. Besides, the Her2 level in test [2] is 84.5% (inactive). Besides, the differential viability (reversal) in test [6] (H69AR cells + 2 uM doxorubicin) is 11.8% (inactive). Also, the inhibition is -4.67% (inactive) in test [7] and -0.32% (inactive) in test [8].

For the molecule `Nc1nc(CN2CCN(Cc3ccc4c(c3)OCO4)CC2)nc(Nc2ccccc2)n1`, the viability is 102% in test [1]; 102% (inactive) in test [3]; 114% (inactive) in test [4]; 97.4% (inactive) in test [5]; 84.4% in test [6] (setting [9]); 97.4% in test [6] (setting [10]). Also, in test [2], the Her2 level was 92.5% (inactive). In addition, in test [6] (H69AR cells + 2 uM doxorubicin), the differential viability (reversal) is 13% (inactive). The inhibition is -2.76% (inactive) in test [7] and 5.48% (inactive) in test [8].

Turning to `COCCN(C(=O)c1csnn1)C(C(=O)NC1CCCCC1)c1cccs1` (stereo not given), the viability in test [1] was 100%; in test [3], 100% (inactive); in test [4], 94.7% (inactive); in test [5], 98.9% (inactive); in test [6] (setting [9]) it was 87.9%; in test [6] (setting [10]) it was 98.9%. In addition, the Her2 level in test [2] is 89% (inactive). Further, the differential viability (reversal) in test [6] (H69AR cells + 2 uM doxorubicin) is 11% (inactive). Besides, the inhibition in test [7] is -7.6% (inactive); in test [8], 2.86% (inactive).

`COc1ccc(-n2ncc3c(=O)n(CC(=O)OCc4ccccc4)cnc32)cc1`: the viability is 83% in test [1]; 83% (inactive) in test [3]; 99.1% (inactive) in test [4]; 97.8% (inactive) in test [5]; 85.8% in test [6] (setting [9]); 97.8% in test [6] (setting [10]). In test [2], the Her2 level is 104% (inactive). Besides, the differential viability (reversal) in test [6] (H69AR cells + 2 uM doxorubicin) was 12% (inactive). The inhibition in test [7] was 0% (inactive); in test [8] it was 0.5% (inactive).

Consider `CCOC(=O)CNC(=O)CSc1ncnc2c1cnn2Cc1ccccc1`, for which the viability in test [1] was 96%; in test [3], 96% (inactive); in test [4], 54.5% (inactive); in test [5], 100% (inactive); in test [6] (setting [9]), 90.1%; in test [6] (setting [10]), 100%. Besides, the Her2 level in test [2] was 82.5% (inactive). Further, the differential viability (reversal) in test [6] (H69AR cells + 2 uM doxorubicin) is 10.3% (inactive). Also, the figures for the inhibition in test [7] and in test [8] were -5.84% (inactive) and -6.56% (inactive), respectively.

For `Cc1nc(N2CCOCC2)[nH]c(=O)c1CCC(C)C`, the viability in test [1] is 120%; in test [3], 120% (inactive); in test [4], 87.7% (inactive); in test [5], 91.9% (inactive); in test [6] (setting [9]), 91%; in test [6] (setting [10]), 91.9%. For the same molecule, in test [2], the Her2 level was 82% (inactive). Moreover, the differential viability (reversal) in test [6] (H69AR cells + 2 uM doxorubicin) was 0.88% (inactive). Moreover, the inhibition is -1.58% (inactive) in test [7] and 1.11% (inactive) in test [8].

As to `CCC1(c2ccc(F)cc2)NC(=O)N(CC(=O)c2ccc[nH]2)C1=O` (stereo not given), the viability was 110% in test [1]; 110% (inactive) in test [3]; 99.3% (inactive) in test [4]; 96.6% (inactive) in test [5]; 86.9% in test [6] (setting [9]); 96.6% in test [6] (setting [10]). Besides, the Her2 level in test [2] was 117% (inactive). Further, in test [6] (H69AR cells + 2 uM doxorubicin), the differential viability (reversal) is 9.76% (inactive). For the same molecule, the inhibition in test [7] is -2.08% (inactive); in test [8] it was -4.83% (inactive).

For the molecule `Cc1cc(NC(=O)CSc2nc3ccsc3c(=O)n2NC(=O)c2ccccc2)no1`, the viability in test [1] was 94.5%; in test [3], 94.5% (inactive); in test [4] it was 93.9% (inactive); in test [5], 97.1% (inactive); in test [6] (setting [9]) it was 85.1%; in test [6] (setting [10]), 97.1%. In addition, the Her2 level in test [2] is 100% (inactive). For the same molecule, the differential viability (reversal) in test [6] (H69AR cells + 2 uM doxorubicin) is 12% (inactive). Also, the inhibition is -0.93% (inactive) in test [7] and 13.8% (inactive) in test [8].

Consider `O=C(NCc1ccc2c(c1)OCO2)c1cc2n(n1)C(C(F)(F)F)CC(c1ccc3c(c1)OCO3)N2` (stereo not given), for which the viability is 98% in test [1]; 98% (inactive) in test [3]; 73.8% (inactive) in test [4]; 84.2% (inactive) in test [5]; 74.7% in test [6] (setting [9]); 84.2% in test [6] (setting [10]). The Her2 level in test [2] was 82% (inactive). Also, the differential viability (reversal) in test [6] (H69AR cells + 2 uM doxorubicin) was 9.51% (inactive). The values for the inhibition in test [7] and in test [8] were -2.89% (inactive) and 5% (inactive), respectively.

`CCOCC(=O)Nc1ccc(S(=O)(=O)N2CCOCC2)cc1`: the viability in test [1] is 95%; in test [3], 95% (inactive); in test [4] it was 92.3% (inactive); in test [5], 82.5% (inactive); in test [6] (setting [9]), 76.1%; in test [6] (setting [10]), 82.5%. In addition, the Her2 level in test [2] is 85% (inactive). Also, the differential viability (reversal) in test [6] (H69AR cells + 2 uM doxorubicin) is 6.46% (inactive). The results for the inhibition in test [7] and in test [8] were -4.67% (inactive) and -2.7% (inactive), respectively.

With `O=C(CN1C(=O)CSC1=O)N1CCc2ccccc2C1`, the viability in test [1] is 100%; in test [3] it was 100% (inactive); in test [4] it was 73.4% (inactive); in test [5], 89.6% (inactive); in test [6] (setting [9]) it was 89.3%; in test [6] (setting [10]), 89.6%. Besides, the Her2 level in test [2] is 98% (inactive). For the same molecule, the differential viability (reversal) in test [6] (H69AR cells + 2 uM doxorubicin) was 0.255% (inactive). For the same molecule, the inhibition was -2.34% (inactive) in test [7] and -3.5% (inactive) in test [8].

Regarding `CCOc1ccc2nc(NC(=O)CSc3nnnn3C3CCCCC3)sc2c1`, the viability in test [1] is 92%; in test [3], 92% (inactive); in test [4] it was 59.7% (inactive); in test [5] it was 63.5% (inactive); in test [6] (setting [9]), 58.8%; in test [6] (setting [10]) it was 63.5%. The Her2 level in test [2] is 108% (inactive). For the same molecule, the differential viability (reversal) in test [6] (H69AR cells + 2 uM doxorubicin) is 4.67% (inactive). The inhibition in test [7] was 9.08% (inactive); in test [8] it was -0.33% (inactive).

On to `CCCN(Cc1cc2cc(C)ccc2[nH]c1=O)C(=O)c1cccc(OC)c1`, for which the viability in test [1] is 114%; in test [3], 114% (inactive); in test [4], 70.6% (inactive); in test [5], 81.2% (inactive); in test [6] (setting [9]) it was 82.1%; in test [6] (setting [10]), 81.2%. The Her2 level in test [2] is 91% (inactive). Further, the differential viability (reversal) in test [6] (H69AR cells + 2 uM doxorubicin) was -0.89% (inactive). Besides, the results for the inhibition in test [7] and in test [8] were -7.07% (inactive) and -0.65% (inactive), respectively.

Turning to `N#Cc1nc(-c2cccs2)oc1NCCc1ccccc1`, the viability is 93.5% in test [1]; 93.5% (inactive) in test [3]; 84.3% (inactive) in test [4]; 102% (inactive) in test [5]; 83.4% in test [6] (setting [9]); 102% in test [6] (setting [10]). Besides, in test [2], the Her2 level is 86.5% (inactive). In test [6] (H69AR cells + 2 uM doxorubicin), the differential viability (reversal) was 18.3% (inactive). The inhibition in test [7] was -1.18% (inactive); in test [8], 1.29% (inactive).

In the case of `OCCn1c(-c2ccc3c(c2)OCO3)csc1=Nc1ccccc1`, the viability was 97% in test [1]; 97% (inactive) in test [3]; 51.4% (inactive) in test [4]; 88.7% (inactive) in test [5]; 91.2% in test [6] (setting [9]); 88.7% in test [6] (setting [10]). For the same molecule, in test [2], the Her2 level was 71.5% (inactive). In addition, the differential viability (reversal) in test [6] (H69AR cells + 2 uM doxorubicin) is -2.46% (inactive). The inhibition in test [7] is -4.4% (inactive); in test [8], 5.9% (inactive).
